This is a sample that favours compounds with a hit; in the whole collection about 3.3% have one here.
STAT3 activator: IL-6 driven STAT3 reporter potentiators, primary screen, U3A cells, luciferase, luminescence, MLSCN library | 0.91% of 190,000 active | AID 871, 2007 | IL-6 STAT3-luciferase reporter; 100% = signal with IL-6 EC80 alone | activation (% of control), % at 5.6 µM;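 active means activation above the screen-wide mean of compound activation plus 3 SD, cut at about 130% in these data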;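 further: 0% = background luminescence of wells with medium and substrate only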
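Material: STAT3-luciferase reporter U3A cells. Controls: IL-6-treated wells, 100% activation. Read-out: % activation versus median of IL-6-stimulated wells. Probe or stimulus: IL-6 stimulus at 33 ng/mL final. Timing: compound 1 h, then IL-6 6 h at 37 °C. Signal: reporter luminescence signal.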
AHR activator: AHR activators, primary screen, cell-based, luminescence, luciferase reporter, human | 2.5% of 320,000 active | AHR-responsive luciferase reporter cells | activation, % at 5 µM; in the data active means activation above about 47%;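 further: 0% = vehicle wells and 100% = reference agonist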
ABCB6 inh 2: ABCB6 transporter inhibitors, primary screen, K562-ABCB6 cells, flow cytometry, MLPCN library; AID 602162, 2011; K562-ABCB6 porphyrin accumulation, 1 h; active compounds read low; fluorescence ratio to DMSO, % at 10 µM; 0.19% of 360,000 active;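 active means fluorescence ratio to DMSO below 75%, the collection mean minus 3 SD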;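 further: signal is porphyrin accumulated inside mitochondria; 100% equals median channel fluorescence of DMSO control wells; lower ratio means ABCB6 inhibition with less porphyrin fluorescence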
GAA850 FXN act: FXN promoter activators, primary screen, cell-based, luciferase luminescence, HEK293 lucGAA850. activation, % at 6 µM. AID 540364, 2011. HEK293 lucGAA850 FXN promoter luciferase reporter, 24 h; percent of 10 µM SAHA response. 0.56% of 360,000 active;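 active means activation above the average of all compounds screened plus 3 SD, cutoff fixed separately per campaign, cut at about 7.5% in these data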;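 further: 0% = DMSO wells and 100% = 10 µM SAHA wells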
Active calls of the source: *; nt = no result given.

SMILES | STAT3 activator | AHR activator | ABCB6 inh 2 | GAA850 FXN act
S=c1[nH]c(-c2ccccc2)cn1-c1ccccc1 | nt | 36 | 100 | 3
O=C(NC1CCCC1)c1cnc2n(c1=O)CCS2 | 100 | 60* | 105 | 2
CNC(=O)c1ccsc1NC(=O)CS(=O)(=O)c1ccccc1 | nt | 5 | 100 | 0
O=C(Nc1ccc2c(c1)C(=O)NC2=O)c1cccc(C(F)(F)F)c1 | nt | 53* | 91 | 1
N=c1c2c3c(sc2ncn1Nc1ccccc1)CCC3 | nt | 68* | 92 | 0
Nc1cccc(S(=O)(=O)c2ccc(N)c(N)c2)c1 | 100 | 3 | 97 | 3
COc1cccc(-c2nnc(SCc3nc4ccccc4s3)n2C)c1 | 121 | 19 | 105 | 2
CN(C)c1ccc(NC(=O)c2sc(SCC(=O)Nc3nccs3)nc2N)cc1 | 106 | 78* | 93 | 7
Cc1ccc(-c2csc3ncnc(N4CCN(C(=O)c5ccco5)CC4)c23)cc1 | nt | -1 | 90 | -1
CCN1CCN(C(c2cccs2)C(C)NC(=O)c2ccccc2F)CC1 (stereo not drawn) | 98 | 1 | 97 | 1
COc1ccccc1NC(=O)c1csc2c1CCCC2 | 91 | 69* | 94 | 0
Cc1nnc(N/N=C/c2ccccc2O)n1N | 109 | 48* | 97 | 0
Cc1[nH]c2ccccc2c1/C=N/Nc1nc(N2CCCCC2)nc(N2CCCCC2)n1 | 92 | 15 | 99 | 2
O=C(Nc1ccc(NC(=O)c2ccco2)c(Cl)c1)c1ccccc1 | 87 | 59* | 83 | 2
CC(C)(C)c1ccc(S(=O)(=O)NNC(=O)c2cc3ccccc3[nH]2)cc1 | nt | 74* | 98 | 4
COC(C)(C)[C@H](O)COc1c2ccoc2cc2oc(=O)ccc12 | 95 | 57* | 103 | -1
COc1cc(OC)c2cc(C(=O)N/N=C/c3cccc(OC)c3O)[nH]c2c1 | nt | 49* | 94 | -2
O=C(Nc1ccc(F)c(F)c1)c1cnc(-c2ccccc2)nc1-c1ccccc1 | 102 | 65* | 100 | 1
O=C(Nc1ccccc1Cl)c1cc2ccccc2o/c1=N\O | nt | 76* | 100 | 7
Cn1ncc2c(Nc3ccc(Cl)c(Cl)c3)ncnc21 | nt | 5 | 100 | 5
Oc1c(N=Nc2ccccn2)ccc2ccccc12 | 97 | 68* | 102 | -16
Nc1ccc(Nc2nc(-c3ccncc3)cs2)cc1 | 91 | 91* | 97 | -2
CCOc1cc(NC(=O)CCl)c(OCC)cc1NC(=O)CCl | nt | 11 | 97 | 1
CCC(=O)N1CCc2cc(S(=O)(=O)N(CC)c3cccc(C)c3)ccc21 | 98 | 0 | 92 | 2
CCOc1ccc2[nH]cc(C(=O)N3CCN(CC)CC3)c(=O)c2c1 | 99 | 10 | 99 | 1
SMILES | STAT3 activator | AHR activator | ABCB6 inh 2 | GAA850 FXN act
O=C(Nc1cccnc1)c1ccccc1O | 98 | 54* | 106 | 1
Nc1ccc(S(N)(=O)=O)cc1N | nt | 115* | 105 | 6
CC(=O)Nc1nnc(-c2ccco2)o1 | 99 | 1 | 97 | 1
COc1cc(OC)cc(-c2cc3ncccc3cn2)c1 | nt | 22 | 98 | 5
O=C(Nc1ccc2c(c1)OCO2)c1c(F)c(F)c(F)c(F)c1F | 106 | 10 | 101 | -1
Cc1cs/c(=N\N=C2CCCCC2)n1Cc1ccco1 | 102 | 10 | 103 | -3
CN(CC(=O)O)S(=O)(=O)/C=C/c1ccccc1 | 98 | -2 | 102 | 1
Brc1ccc(Nc2nc(-c3cccnc3)cs2)cc1 | 165* | 41 | 104 | 7
Cc1nnc(NC(=O)c2sc3ccccc3c2Cl)s1 | 45 | 48* | 92 | 4
Cn1cc(C(=O)Nc2ccc(F)c(Cl)c2)cn1 | 96 | -1 | 96 | 1
Cc1cccc(C(=O)NCCNc2nc3cc(C)c(C)cc3cc2C)c1 | 99 | 35 | 95 | 2
Cn1c(=N)n(CC(=O)c2ccc(Br)s2)c2ccccc21 | 167* | 71* | 93 | 6
